Test results as given in ChEMBL document CHEMBL1122934, “Angiotensin-converting enzyme inhibitors. New orally active antihypertensive (mercaptoalkanoyl)- and [(acylthio)alkanoyl]glycine derivatives” (J Med Chem, 1985).
pIC50: −log10 of the molar value.

What was measured:
[1] = molecular target: T1, Angiotensin-converting enzyme (Oryctolagus cuniculus, UniProt P12822); test: In vitro inhibitory activity against rabbit lung Angiotensin I converting enzyme at pH 8.3
T1 sequence (P12822 whole entry): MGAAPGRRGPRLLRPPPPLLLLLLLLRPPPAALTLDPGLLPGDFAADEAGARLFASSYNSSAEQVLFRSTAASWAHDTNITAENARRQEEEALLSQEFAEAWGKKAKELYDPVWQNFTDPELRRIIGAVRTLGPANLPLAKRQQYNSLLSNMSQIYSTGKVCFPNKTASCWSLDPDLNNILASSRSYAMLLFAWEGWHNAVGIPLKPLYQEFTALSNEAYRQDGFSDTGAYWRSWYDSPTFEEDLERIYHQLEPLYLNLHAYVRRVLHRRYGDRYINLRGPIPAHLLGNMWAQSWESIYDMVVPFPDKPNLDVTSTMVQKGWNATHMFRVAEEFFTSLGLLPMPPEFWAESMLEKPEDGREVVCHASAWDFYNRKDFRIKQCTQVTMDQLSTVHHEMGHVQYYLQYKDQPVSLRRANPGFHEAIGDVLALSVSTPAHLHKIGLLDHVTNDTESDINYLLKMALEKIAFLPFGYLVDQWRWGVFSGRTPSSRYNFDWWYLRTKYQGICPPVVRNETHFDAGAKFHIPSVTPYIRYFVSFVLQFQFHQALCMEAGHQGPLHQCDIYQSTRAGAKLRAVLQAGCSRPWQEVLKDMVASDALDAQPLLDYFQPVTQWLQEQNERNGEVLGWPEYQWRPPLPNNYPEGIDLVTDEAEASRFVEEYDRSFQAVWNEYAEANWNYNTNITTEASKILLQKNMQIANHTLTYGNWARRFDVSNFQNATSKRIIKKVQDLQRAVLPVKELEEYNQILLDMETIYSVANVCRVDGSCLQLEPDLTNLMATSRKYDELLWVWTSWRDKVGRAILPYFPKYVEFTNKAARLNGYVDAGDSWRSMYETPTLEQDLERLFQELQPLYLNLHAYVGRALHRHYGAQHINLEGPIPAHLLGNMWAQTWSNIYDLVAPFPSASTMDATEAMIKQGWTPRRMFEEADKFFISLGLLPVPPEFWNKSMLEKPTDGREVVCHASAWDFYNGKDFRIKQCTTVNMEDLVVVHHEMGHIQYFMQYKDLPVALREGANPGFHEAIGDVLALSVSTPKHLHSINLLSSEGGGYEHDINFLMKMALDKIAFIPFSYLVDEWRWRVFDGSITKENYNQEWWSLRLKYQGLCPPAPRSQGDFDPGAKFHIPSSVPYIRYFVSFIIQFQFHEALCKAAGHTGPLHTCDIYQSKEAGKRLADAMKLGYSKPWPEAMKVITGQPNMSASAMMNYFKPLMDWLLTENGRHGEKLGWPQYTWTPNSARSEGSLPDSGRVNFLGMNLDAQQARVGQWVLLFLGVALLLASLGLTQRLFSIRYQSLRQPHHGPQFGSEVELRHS

[2] = molecular target: T2, Angiotensin-converting enzyme (Rattus norvegicus) (UniProt P47820); test: Peroral dose required to inhibit angiotensin I induced vasopressor response in normotensive conscious rats; assay type: functional
T2 sequence (whole entry): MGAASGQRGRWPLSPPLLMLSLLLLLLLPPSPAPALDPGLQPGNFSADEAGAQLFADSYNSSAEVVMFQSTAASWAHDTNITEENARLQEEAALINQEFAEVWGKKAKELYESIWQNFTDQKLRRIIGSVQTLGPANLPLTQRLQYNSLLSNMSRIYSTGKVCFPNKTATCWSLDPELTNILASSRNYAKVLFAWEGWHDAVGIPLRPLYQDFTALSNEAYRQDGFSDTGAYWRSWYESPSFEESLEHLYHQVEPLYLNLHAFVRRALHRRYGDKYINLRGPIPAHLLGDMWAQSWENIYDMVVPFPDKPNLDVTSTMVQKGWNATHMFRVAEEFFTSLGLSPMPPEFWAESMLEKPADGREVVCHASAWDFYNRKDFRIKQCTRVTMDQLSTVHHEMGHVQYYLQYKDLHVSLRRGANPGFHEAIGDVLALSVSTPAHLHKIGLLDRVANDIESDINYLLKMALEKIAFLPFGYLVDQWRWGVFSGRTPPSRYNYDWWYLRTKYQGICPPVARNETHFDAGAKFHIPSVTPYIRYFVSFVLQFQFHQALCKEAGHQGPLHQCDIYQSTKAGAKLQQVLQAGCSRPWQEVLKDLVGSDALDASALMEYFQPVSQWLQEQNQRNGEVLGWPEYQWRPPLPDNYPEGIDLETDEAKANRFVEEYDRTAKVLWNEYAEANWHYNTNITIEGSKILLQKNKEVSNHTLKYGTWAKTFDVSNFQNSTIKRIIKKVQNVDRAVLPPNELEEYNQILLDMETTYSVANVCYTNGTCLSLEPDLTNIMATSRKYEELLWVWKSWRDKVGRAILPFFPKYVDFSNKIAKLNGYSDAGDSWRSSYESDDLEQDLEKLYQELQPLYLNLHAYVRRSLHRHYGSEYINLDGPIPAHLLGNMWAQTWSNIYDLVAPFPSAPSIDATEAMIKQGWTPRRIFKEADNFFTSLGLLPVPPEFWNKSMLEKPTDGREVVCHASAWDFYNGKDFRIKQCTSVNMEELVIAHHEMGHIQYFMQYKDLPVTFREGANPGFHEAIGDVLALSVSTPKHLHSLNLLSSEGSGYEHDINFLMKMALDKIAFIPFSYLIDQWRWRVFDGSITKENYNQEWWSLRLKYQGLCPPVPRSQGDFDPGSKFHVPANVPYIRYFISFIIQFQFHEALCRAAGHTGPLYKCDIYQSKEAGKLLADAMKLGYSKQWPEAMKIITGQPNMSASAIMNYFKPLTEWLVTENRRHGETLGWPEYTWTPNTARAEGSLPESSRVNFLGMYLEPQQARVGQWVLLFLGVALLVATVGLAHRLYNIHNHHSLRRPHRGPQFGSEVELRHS
Method in brief: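 Male normotensive rats with aortic and vena caval catheters, used ≥6 days later while restrained; angiotensins I and II 0.25 μg/kg iv every 10 min. One oral inhibitor dose in 0.5% gum tragacanth suspension; angiotensin I repeated every 10 min for ≥2 h. Maximum inhibition as % of initial response; ID50 from dose-response plot.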

Canis familiaris = test: Peroral dose required to inhibit angiotensin I induced vasopressor response in normotensive conscious dogs; assay type: functional; details: Canis lupus familiaris, po; read-out: ID50 (the source's name)
Method in brief: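 Six conscious normotensive dogs; pressor response to angiotensin I 0.25 μg/kg iv. Inhibitor given orally at 0.01–1 mg/kg, vehicle 0.3 M KH₂PO₄ buffer, weekly intervals in a three-way crossover with vehicle control.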

Row | Structure (SMILES) | pIC50 [1] | ID50 [2] [mg/kg] | ED50 (Canis familiaris) [mg/kg]
1 | Cc1ccc(N(CC(=O)O)C(=O)C(C)CS)cc1 (stereo not given) | 8.30 | – | –
2 | CC(=O)SCC(C)C(=O)N(CC(=O)O)C1CCS(=O)(=O)C1 (stereo not given) | 6.55 | – | –
3 | CC(=O)SCC(C)C(=O)N(CC(=O)O)CC1CC2CC(C1C)C2(C)C (stereo not given) | 7.07 | – | –
4 | CC(=O)SCC(C)C(=O)N(CC(=O)O)Cc1cccs1 (stereo not given) | 6.12 | – | –
5 | CCOC(=O)[C@H](CCc1ccccc1)N[C@@H](C)C(=O)N1CCC[C@H]1C(=O)O | – | 0.08 | 0.1
6 | C[C@H](CS)C(=O)N1CCC[C@H]1C(=O)O [CAPTOPRIL] | – | – | 0.057
7 | CC(CS)C(=O)NCC(=O)O (stereo not given) | 6.68 | – | –
8 | CC(=O)SCC(C)C(=O)N(CC(=O)O)C1CC2CCC1C2 (stereo in doubt; 30) | – | 0.06 | –
9 | CSCCCN(CC(=O)O)C(=O)C(C)CSC(C)=O (stereo not given) | 6.05 | 1.5 | –
10 | CC(CS)C(=O)N(CC(=O)O)C1CC2CCC1C2 (stereo not given) | 7.49 | 0.1 | –
11 | CCCCc1ccc(N(CC(=O)O)C(=O)C(C)CSC(C)=O)cc1 (stereo not given) | 7.19 | – | –
12 | CC(CSC(=O)CC(C)(C)C)C(=O)N(CC(=O)O)C1CCCC1 (stereo not given) | 4.82 | 1.2 | –
13 | CC(=O)SCC(C)C(=O)N(CC(=O)O)c1ccccc1 (stereo not given) | 6.52 | 0.2 | –
14 | CC(=O)SCC(C)C(=O)N(C1CC1)C(C)C(=O)O (stereo not given) | 6.66 | – | –

Second part, led by results:

Row | pIC50 [1] | ID50 [2] [mg/kg] | Structure (SMILES) | ED50 (Canis familiaris) [mg/kg]
15 | 7.29 | – | CC(=O)SCC(C)C(=O)N(CC(=O)O)c1cccc(F)c1 (stereo not given) | –
16 | 6.89 | 0.15 | CC(=O)SCC(C)C(=O)N(CC(=O)O)c1ccc(C)cc1 (stereo not given) | –
17 | 6.96 | – | COc1cccc(N(CC(=O)O)C(=O)C(C)CSC(C)=O)c1 (stereo not given) | –
18 | 7.28 | – | CC(=O)SCC(C)C(=O)N(CC(=O)O)C1CC2CCC1C2 (stereo in doubt; 31) | –
19 | 7.36 | – | CC(=O)SCC(C)C(=O)N(CC(=O)O)c1cc(C)cc(C)c1 (stereo not given) | –
20 | 7.12 | – | CCN(CC(=O)O)C(=O)C(C)CS (stereo not given) | –
21 | 6.27 | 0.2 | CC(=O)SCC(C)C(=O)N(CC(=O)O)C1CC1 (stereo not given) | –
22 | 6.26 | – | CC(=O)SCC(C)C(=O)N(CC(=O)O)c1ccccc1C (stereo not given) | –
23 | 5.72 | – | CC(=O)SCC(C)C(=O)N(CC(=O)O)CC1CCCO1 (stereo not given) | –
24 | 6.89 | – | CC(CS)C(=O)N(CC(=O)O)CC1CCCO1 (stereo not given) | –
25 | 7.12 | 0.15 | CC(=O)SCC(C)C(=O)N(CC(=O)O)c1cccc(C)c1 (stereo not given) | –
26 | 7.26 | – | CC(CS)C(=O)N(CC(=O)O)Cc1cccs1 (stereo not given) | –
27 | 6.47 | – | CC(=O)SCC(C)C(=O)N(CC(=O)O)C1Cc2ccccc2C1 (stereo not given) | –
28 | 6.15 | – | CC(=O)SCC(C)C(=O)N(CC(=O)O)Cc1ccco1 (stereo not given) | –
29 | 6.92 | – | Cc1ccccc1N(CC(=O)O)C(=O)C(C)CS (stereo not given) | –
30 | – | 0.1 | CC(CS)C(=O)N(CC(=O)O)C1CCCCC1 (stereo not given) | –
31 | 7.36 | – | Cc1cc(C)cc(N(CC(=O)O)C(=O)C(C)CS)c1 (stereo not given) | –
32 | – | 0.15 | CC(CS)C(=O)N(CC(=O)O)C1Cc2ccccc2C1 (stereo not given) | –
